Published values collected from several papers.
Compare with care: the assays were run in different laboratories.
Cell line: SW480
Effect on: cell growth or viability

Cc1cc2c(cc1N1C(=O)c3cccc4c(CCCO)ccc(c34)C1=O)n(C)c(=O)n2C (racemic) — GI50 (resazurin): > 10000 nM
CC[C@H](C)C(=O)O[C@H]1C[C@@H](C)C=C2C=C[C@H](C)[C@H](CC[C@@H]3C[C@@H](O)CC(=O)O3)[C@H]21 — IC50 (SRB; 72 h): 8.85 µg/mL
CC(C)C[C@H](NC(=O)[C@H](Cc1ccccc1)NC(=O)c1cnccn1)B(O)O — IC50 (ATP luminescence): 8.6 nM
O=C(O)C[C@H](O)C[C@H](O)/C=C/c1c(C2CC2)nc2ccccc2c1-c1ccc(F)cc1 — IC50 (SRB; 72 h): 32.3 µg/mL
C=CCNC1=C2C[C@@H](C)C[C@H](OC)[C@H](O)[C@@H](C)/C=C(\C)[C@H](OC(N)=O)[C@@H](OC)/C=C\C=C(/C)C(=O)NC(=CC1=O)C2=O — IC50 (MTT): 657 nM
COc1cc(Nc2nccc(-c3cnn4nc(OC)ccc34)n2)cc(C(F)(F)F)c1 — IC50 (ATP luminescence): 720 nM
COC1=C2C[C@@H](C)C[C@H](OC)[C@H](O)[C@@H](C)/C=C(\C)[C@H](OC(N)=O)[C@@H](OC)/C=C\C=C(/C)C(=O)NC(=CC1=O)C2=O — IC50 (MTT): 308 nM
COc1cc([C@@H]2c3cc4c(cc3[C@@H](O[C@@H]3O[C@@H]5CO[C@@H](C)O[C@H]5[C@H](O)[C@H]3O)[C@H]3COC(=O)[C@H]23)OCO4)cc(OC)c1O — IC50 (MTT; 48 h): 17100 nM
